This note sets out measurements from ChEMBL document CHEMBL4428090, “Modeling, Synthesis, and Biological Evaluation of Potential Retinoid X Receptor (RXR)-Selective Agonists: Analogues of 4-[1-(3,5,5,8,8-Pentamethyl-5,6,7,8-tetrahydro-2-naphthyl)ethynyl]benzoic Acid (Bexarotene) and 6-(Ethyl(5,5,8,8-tetrahydronaphthalen-2-yl)amino)nicotinic Acid (NEt-TMN)” (J Med Chem, 2016).

SMILES strings stand for the structures. Activity calls are given as the source filed them. The rule behind the calls is not given here.

The target in data set [1] is T1, Retinoid X receptor (Homo sapiens) (UniProt P28702+P48443+P19793). Description: Agonist activity at human RXR binding domain and activation domain expressed in human HCT116 cells assessed as rexinoid activity at 100 nM incubated for 24 hrs by luciferase reporter gene based mammalian two-hybrid assay relative to bexarotene. It is filed as cell-based. In short, it runs like this:
(§1)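 HCT-116 cells plated overnight (80,000/well, DMEM with 10% FBS), co-transfected for 24 h with human RXR binding-domain (bait) and activation-domain (prey) vectors, pFR-Luc Gal4 reporter and renilla control. Treated 24 h at 25, 100 or 1000 nM final; vehicle ethanol or DMSO 0.1%. Dual-luciferase read-out. Three independent assays in triplicate; bexarotene set to 100%.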
In general terms: A reporter such as luciferase makes a cellular process visible.

The target of data set [2] is T1, Retinoid X receptor (Homo sapiens). Description: Agonist activity at human RXR binding domain and activation domain expressed in human HCT116 cells assessed as rexinoid activity at 25 nM incubated for 24 hrs by luciferase reporter gene based mammalian two-hybrid assay relative to bexarotene. It counts as cell-based. Put shortly: as §1
Data set [3] concerns the target T2, Retinoic acid receptor RXR-alpha/oxysterols receptor LXR-alpha (Homo sapiens, UniProt P19793+Q13133).
T2 sequence (P19793 whole entry): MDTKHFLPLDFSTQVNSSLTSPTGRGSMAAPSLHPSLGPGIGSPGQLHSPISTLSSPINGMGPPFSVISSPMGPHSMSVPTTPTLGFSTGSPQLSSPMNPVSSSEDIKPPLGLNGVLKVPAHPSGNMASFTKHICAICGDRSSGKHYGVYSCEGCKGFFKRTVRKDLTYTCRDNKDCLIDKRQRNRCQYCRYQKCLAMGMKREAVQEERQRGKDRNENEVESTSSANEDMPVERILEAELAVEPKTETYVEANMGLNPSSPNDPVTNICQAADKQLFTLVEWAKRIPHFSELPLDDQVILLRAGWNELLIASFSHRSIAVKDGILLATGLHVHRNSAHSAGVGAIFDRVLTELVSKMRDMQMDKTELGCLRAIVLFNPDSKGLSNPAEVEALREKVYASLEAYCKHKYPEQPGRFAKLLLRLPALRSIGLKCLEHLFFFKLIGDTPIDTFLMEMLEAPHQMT
T2 sequence (Q13133 whole entry): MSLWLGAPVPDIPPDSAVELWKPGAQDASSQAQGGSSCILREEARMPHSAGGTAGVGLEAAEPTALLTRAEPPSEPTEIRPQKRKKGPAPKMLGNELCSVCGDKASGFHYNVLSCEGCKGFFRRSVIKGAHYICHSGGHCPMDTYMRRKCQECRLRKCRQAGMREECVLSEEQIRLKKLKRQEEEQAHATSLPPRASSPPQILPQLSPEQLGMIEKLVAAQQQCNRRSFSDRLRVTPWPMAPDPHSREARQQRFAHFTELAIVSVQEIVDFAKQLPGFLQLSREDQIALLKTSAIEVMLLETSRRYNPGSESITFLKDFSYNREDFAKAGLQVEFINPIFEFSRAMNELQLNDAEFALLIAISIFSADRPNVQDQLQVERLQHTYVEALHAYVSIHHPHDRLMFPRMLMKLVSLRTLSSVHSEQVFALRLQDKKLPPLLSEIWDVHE
Description: Agonist activity at human RXRalpha/LXRalpha expressed in human HCT116 cells assessed as reduction in SREBP-mediated transcription activity at 100 nM incubated for 24 hrs by luciferase reporter gene assay relative to bexarotene. Particulars: 0.1 µM. More on the design: scale not given: the % may be the effect or the level left. It is filed as cell-based. In short, it runs like this:
(§2)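 HCT116 cells co-transfected for 24 h with 100 ng pBP1c(6500)-Luc (about 6500 bp murine SREBP-1c promoter), 10 ng human LXRα and 20 ng renilla. Treated 24 h with compound at 100 nM, alone or with 100 nM TO901317. Luciferase output. Three independent assays in triplicate; bexarotene = 100%.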

Data set [4] has as its target T1, Retinoid X receptor (Homo sapiens). Kind of data set: Agonist activity at human RXR binding domain and activation domain expressed in human HCT116 cells assessed as rexinoid activity at 1000 nM incubated for 24 hrs by luciferase reporter gene based mammalian two-hybrid assay relative to bexarotene. It is filed as cell-based. Put shortly:
as §1

Data set [5] can be described thus: Mutagenicity in Saccharomyces cerevisiae D7 assessed as induction of mutagenesis by measuring forward and reverse mutations up to 0.1 mg/mL. It counts as toxicity.
Data set [6] addresses T2, Retinoic acid receptor RXR-alpha/oxysterols receptor LXR-alpha. Kind of data set: Agonist activity at human RXRalpha/LXRalpha expressed in human HCT116 cells assessed as reduction in SREBP-mediated transcription activity at 100 nM incubated for 24 hrs by luciferase reporter gene assay in presence of 100 nM LXR agonist TO901317 relative to bexarotene. It is filed as cell-based. More on the design: scale not given: the % may be the effect or the level left. Particulars: 0.1 µM. Put shortly: as §2

Data set [7] in a line: Lipid risk index, ratio of agonist activity at human RXRalpha/LXRalpha expressed in human HCT116 cells assessed as reduction in SREBP-mediated transcription activity to agonist activity at human RXRalpha expressed in human HCT116 cells assessed as increase in RXRE-mediated transcription. Put shortly:
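Lipid risk index: SREBP-promoter luciferase activity (HCT116, LXRα-transfected, 100 nM compound with or without 100 nM TO901317, 24 h) divided by RXRE activity at 100 nM. The SREBP:RXRE ratio for bexarotene is set to 1.0.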

Data set [8] addresses T3, Retinoic acid receptor RXR-alpha (Homo sapiens) (UniProt P19793).
T3 sequence (whole entry): T2 sequence (P19793 whole entry)
Description: Agonist activity at human RXRalpha expressed in human HCT116 cells assessed as increase in RXRE-mediated transcription at 100 nM incubated for 24 hrs by RXRE luciferase reporter gene assay relative to bexarotene. It counts as cell-based. In short, it runs like this: (§3)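 HCT-116 cells (80,000/well) co-transfected for 24 h with 250 ng RXRE-luciferase reporter (DR1 element from the rat cellular retinol binding protein II gene), 25 ng pSG5-human RXRα and 20 ng renilla. Dosed 24 h at 25, 100 or 1000 nM final; ethanol or DMSO vehicle 0.1%. Dual-luciferase read-out. Three independent assays in triplicate; bexarotene = 100%.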

The target of data set [9] is T3, Retinoic acid receptor RXR-alpha (Homo sapiens). Kind of data set: Agonist activity at human RXRalpha expressed in human HCT116 cells assessed as increase in RXRE-mediated transcription at 25 nM incubated for 24 hrs by RXRE luciferase reporter gene assay relative to bexarotene. It is filed as cell-based. Put shortly:
as §3

For data set [10] the target is unchanged. Description: Agonist activity at human RXRalpha expressed in human HCT116 cells assessed as increase in RXRE-mediated transcription at 1000 nM incubated for 24 hrs by RXRE luciferase reporter gene assay relative to bexarotene. It counts as cell-based. Put shortly:
as §3

The next data set addresses T4, Retinoid X receptor (Homo sapiens, UniProt P28702+P48443+P19793).
T4 sequence (P28702 whole entry): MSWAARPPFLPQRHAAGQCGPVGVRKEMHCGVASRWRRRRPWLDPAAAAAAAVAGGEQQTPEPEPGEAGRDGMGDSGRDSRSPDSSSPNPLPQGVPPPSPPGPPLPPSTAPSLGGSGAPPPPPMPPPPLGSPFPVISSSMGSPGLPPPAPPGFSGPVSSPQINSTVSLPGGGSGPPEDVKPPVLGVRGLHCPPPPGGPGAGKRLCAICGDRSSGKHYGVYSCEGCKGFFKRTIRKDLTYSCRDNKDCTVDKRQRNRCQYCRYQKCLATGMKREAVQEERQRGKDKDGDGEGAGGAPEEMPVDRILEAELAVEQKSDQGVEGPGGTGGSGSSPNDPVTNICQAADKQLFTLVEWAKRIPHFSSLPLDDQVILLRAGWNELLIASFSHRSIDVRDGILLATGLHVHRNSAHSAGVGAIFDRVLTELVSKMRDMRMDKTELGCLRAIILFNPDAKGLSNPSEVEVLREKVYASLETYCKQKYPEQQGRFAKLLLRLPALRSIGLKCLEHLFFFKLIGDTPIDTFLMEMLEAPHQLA
T4 sequence (P48443 whole entry): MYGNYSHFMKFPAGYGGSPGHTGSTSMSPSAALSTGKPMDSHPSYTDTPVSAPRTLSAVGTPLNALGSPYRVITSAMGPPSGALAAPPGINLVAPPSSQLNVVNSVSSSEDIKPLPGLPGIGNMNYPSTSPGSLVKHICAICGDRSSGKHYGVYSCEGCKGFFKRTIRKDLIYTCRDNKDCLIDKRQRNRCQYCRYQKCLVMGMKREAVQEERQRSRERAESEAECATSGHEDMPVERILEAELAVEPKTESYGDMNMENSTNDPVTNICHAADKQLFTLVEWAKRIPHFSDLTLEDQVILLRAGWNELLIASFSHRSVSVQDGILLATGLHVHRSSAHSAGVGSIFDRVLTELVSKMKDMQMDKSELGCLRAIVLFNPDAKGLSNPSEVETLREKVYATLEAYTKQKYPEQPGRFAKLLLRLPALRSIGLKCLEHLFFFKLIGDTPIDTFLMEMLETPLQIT
T4 sequence (P19793 whole entry): T2 sequence (P19793 whole entry)
Description: Agonist activity at human RXR binding domain and activation domain expressed in human HCT116 cells assessed as rexinoid activity incubated for 24 hrs by luciferase reporter gene based mammalian two-hybrid assay. It is filed as cell-based.

Data set [11] deals with HuT78. Description: Growth inhibition of human HUT78 cells at 200 nM incubated for 72 hrs by MTS assay relative to bexarotene. It is filed as functional. Conditions: HuT78, 72 h, read-out: GI. Put shortly:
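Hut78 cells in RPMI with 10% FBS at 37°C, 5% CO2. Plated 7,500 cells/well and immediately dosed at 200 nM for 72 h. MTS read at A490; percent inhibition with media control set to 0.0, compared with bexarotene set to 100%. Mean of three independent experiments.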

Data set [12] relates to HuT78. Kind of data set: Inhibition of HDAC1 gene expression in human HUT78 cells at 100 nM incubated for 48 hrs by quantitative real-time PCR method. It is filed as functional. Particulars: HuT78, 48 h. Put shortly: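 Hut78 cells resuspended in RPMI with 1% FBS, plated 750,000/well and dosed at 100 nM for 48 h. Total RNA extracted, 0.5 µg DNase-treated RNA reverse-transcribed, then qPCR for HDAC1. Quantified by ΔΔCt, normalized to GAPDH and relative to vehicle-treated cells (2^-ΔΔCt).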
(In general: Real-time PCR tracks product formation cycle by cycle.)

The target of data set [13] is T3, Retinoic acid receptor RXR-alpha (Homo sapiens). Kind of data set: Agonist activity at human RXRalpha expressed in human HCT116 cells assessed as increase in RXRE-mediated transcription incubated for 24 hrs by RXRE luciferase reporter gene assay. It is filed as cell-based.
In data set [14] the target is T1, Retinoid X receptor (Homo sapiens). Kind of data set: Antagonist activity against human RXR binding domain and activation domain expressed in human HCT116 cells assessed as reduction in bexarotene-induced rexinoid activity incubated for 24 hrs by luciferase reporter gene based mammalian two-hybrid assay. It counts as cell-based.

Turning to `CCN(c1ccc(C(=O)O)cn1)c1cc2c(cc1C)C(C)(C)CCC2(C)C`, the Activity in data set [1] is 135 to 146%; in data set [3] it was “Active”; in [4], 35 to 58%; in [5], “Non-Toxic”; in data set [6] it was 13 to 17%; in data set [8], 68 to 89%. The Activity in data set [9] fell in the range of 27 to 66%; in [10], 20 to 43%. Further, in data set [2], the fold change (FC) is 2. Also, the Ratio in data set [7] is listed as 0.49 - 0.51. Moreover, at Retinoid X receptor, the EC50 is reported as 13.8 nM. In the data set with HuT78 [11], the inhibition of growth at 0.2 µM is more than 85%.

Consider `C=C(c1ccc(C(=O)O)cc1)c1cc2c(cc1C)C(C)(C)CCC2(C)C` [BEXAROTENE], for which the inhibition at 0.1 µM in the data set with HuT78 [12] is 10%. Moreover, the Activity result in data set [5] is recorded as “Non-Toxic”.

For `CCN(c1ccc(C(=O)O)cc1)c1ccc2c(c1)C(C)(C)CCC2(C)C`, the outcome in data set [1] and in data set [10] was Active. Besides, the Activity was 54 to 79% in data set [3], “Non-Toxic” in [5], “Active” in [6] and 16 to 32% in data set [8]. The EC50 on Retinoid X receptor was 143.4 nM. In addition, the inhibition of growth at 0.2 µM with HuT78 [11] was in the range of 55 to 80%.

For the compound `C=C(c1ccc(S(=O)(=O)O)cc1)c1cc2c(cc1C)C(C)(C)CCC2(C)C`, the outcome in [13] and in [1] was inactive. Further, the Activity was 0.8% in data set [2]; “Not Active” in data set [3]; “Dose-dependent effect” in data set [14]; 17% in [4]; “Non-Toxic” in [5]. At Retinoid X receptor, the EC50 came to 18200 nM.

The EC50 is the midpoint of the concentration-response curve. Usually inhibition stands for the relative decrease from the control value, in per cent.
